The source made the active and inactive calls. The calls are words filed in the database; no cut-off is given here.
Columns and labels:
[1] = Half life in rat at 2 mg/kg, iv; assay type: ADME, organism-based; set-up: dose 2 mg/kg, route intravenous; settings: in vivo
Procedure, shortened: (§1)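 Rats given a single dose by vein (2 mg/kg) or by mouth (10 mg/kg). Plasma sampled, with AUC taken to 8 h and extrapolated to infinity. Cmax is the highest observed concentration, and Tmax is the time to it. Half-life, apparent volume of distribution, plasma clearance and oral bioavailability were also derived. Values are given as mean with standard error.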

[2] = Cmax in rat at 10 mg/kg, po; settings: in vivo
[3] = AUC (0 to 8 hrs) in rat at 2 mg/kg, iv; assay type: ADME, organism-based; set-up: time < 8 hr, dose 2 mg/kg, route intravenous; settings: plasma; procedure, shortened: as §1
[4] = AUC (0 to 8 hrs) in rat at 10 mg/kg, po; settings: plasma
[5] = Blocking of rat Voltage-dependent L-type calcium channel alpha1c/alpha2delta-1/beta1b activity expressed in HEK293 cells assessed as whole cell current by whole cell patch clamp assay; assay type: cell-based
Procedure, shortened: (§2)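 HEK293 cells transiently transfected with rat channel subunits and recorded 24–72 h later. Whole-cell patch clamp used barium as the charge carrier. Currents were elicited from a holding potential of −100 mV to the peak of each channel's current–voltage relation. Each compound was tested on 3–5 cells per subtype.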

[6] = Oral bioavailability in rat at 10 mg/kg, po; settings: in vivo
[7] = Cmax in rat at 2 mg/kg, iv; assay type: ADME, organism-based; set-up: dose 2 mg/kg, route intravenous; settings: in vivo; procedure, shortened: as §1
Rattus norvegicus [8] = test: Apparent oral clearance in rat at 10 mg/kg, po; settings: in vivo
[9] = Half life in rat at 10 mg/kg, po; settings: in vivo
[10] = AUC (0 to infinity) in rat at 2 mg/kg, iv; assay type: ADME, organism-based; set-up: time infinity, dose 2 mg/kg, route intravenous; settings: plasma; procedure, shortened: as §1
[11] = biological target: Voltage-dependent L-type calcium channel subunit beta-1/alpha-1B/alpha-2/delta-1 (Rattus norvegicus, UniProt Q02294); test: Blocking of rat N-type calcium channel alpha-1B/alpha-2-delta-1/beta-1b activity expressed in HEK293 cells assessed as whole cell current by whole cell patch clamp assay; assay type: cell-based
Voltage-dependent L-type calcium channel subunit beta-1/alpha-1B/alpha-2/delta-1, sequence (Q02294 whole entry): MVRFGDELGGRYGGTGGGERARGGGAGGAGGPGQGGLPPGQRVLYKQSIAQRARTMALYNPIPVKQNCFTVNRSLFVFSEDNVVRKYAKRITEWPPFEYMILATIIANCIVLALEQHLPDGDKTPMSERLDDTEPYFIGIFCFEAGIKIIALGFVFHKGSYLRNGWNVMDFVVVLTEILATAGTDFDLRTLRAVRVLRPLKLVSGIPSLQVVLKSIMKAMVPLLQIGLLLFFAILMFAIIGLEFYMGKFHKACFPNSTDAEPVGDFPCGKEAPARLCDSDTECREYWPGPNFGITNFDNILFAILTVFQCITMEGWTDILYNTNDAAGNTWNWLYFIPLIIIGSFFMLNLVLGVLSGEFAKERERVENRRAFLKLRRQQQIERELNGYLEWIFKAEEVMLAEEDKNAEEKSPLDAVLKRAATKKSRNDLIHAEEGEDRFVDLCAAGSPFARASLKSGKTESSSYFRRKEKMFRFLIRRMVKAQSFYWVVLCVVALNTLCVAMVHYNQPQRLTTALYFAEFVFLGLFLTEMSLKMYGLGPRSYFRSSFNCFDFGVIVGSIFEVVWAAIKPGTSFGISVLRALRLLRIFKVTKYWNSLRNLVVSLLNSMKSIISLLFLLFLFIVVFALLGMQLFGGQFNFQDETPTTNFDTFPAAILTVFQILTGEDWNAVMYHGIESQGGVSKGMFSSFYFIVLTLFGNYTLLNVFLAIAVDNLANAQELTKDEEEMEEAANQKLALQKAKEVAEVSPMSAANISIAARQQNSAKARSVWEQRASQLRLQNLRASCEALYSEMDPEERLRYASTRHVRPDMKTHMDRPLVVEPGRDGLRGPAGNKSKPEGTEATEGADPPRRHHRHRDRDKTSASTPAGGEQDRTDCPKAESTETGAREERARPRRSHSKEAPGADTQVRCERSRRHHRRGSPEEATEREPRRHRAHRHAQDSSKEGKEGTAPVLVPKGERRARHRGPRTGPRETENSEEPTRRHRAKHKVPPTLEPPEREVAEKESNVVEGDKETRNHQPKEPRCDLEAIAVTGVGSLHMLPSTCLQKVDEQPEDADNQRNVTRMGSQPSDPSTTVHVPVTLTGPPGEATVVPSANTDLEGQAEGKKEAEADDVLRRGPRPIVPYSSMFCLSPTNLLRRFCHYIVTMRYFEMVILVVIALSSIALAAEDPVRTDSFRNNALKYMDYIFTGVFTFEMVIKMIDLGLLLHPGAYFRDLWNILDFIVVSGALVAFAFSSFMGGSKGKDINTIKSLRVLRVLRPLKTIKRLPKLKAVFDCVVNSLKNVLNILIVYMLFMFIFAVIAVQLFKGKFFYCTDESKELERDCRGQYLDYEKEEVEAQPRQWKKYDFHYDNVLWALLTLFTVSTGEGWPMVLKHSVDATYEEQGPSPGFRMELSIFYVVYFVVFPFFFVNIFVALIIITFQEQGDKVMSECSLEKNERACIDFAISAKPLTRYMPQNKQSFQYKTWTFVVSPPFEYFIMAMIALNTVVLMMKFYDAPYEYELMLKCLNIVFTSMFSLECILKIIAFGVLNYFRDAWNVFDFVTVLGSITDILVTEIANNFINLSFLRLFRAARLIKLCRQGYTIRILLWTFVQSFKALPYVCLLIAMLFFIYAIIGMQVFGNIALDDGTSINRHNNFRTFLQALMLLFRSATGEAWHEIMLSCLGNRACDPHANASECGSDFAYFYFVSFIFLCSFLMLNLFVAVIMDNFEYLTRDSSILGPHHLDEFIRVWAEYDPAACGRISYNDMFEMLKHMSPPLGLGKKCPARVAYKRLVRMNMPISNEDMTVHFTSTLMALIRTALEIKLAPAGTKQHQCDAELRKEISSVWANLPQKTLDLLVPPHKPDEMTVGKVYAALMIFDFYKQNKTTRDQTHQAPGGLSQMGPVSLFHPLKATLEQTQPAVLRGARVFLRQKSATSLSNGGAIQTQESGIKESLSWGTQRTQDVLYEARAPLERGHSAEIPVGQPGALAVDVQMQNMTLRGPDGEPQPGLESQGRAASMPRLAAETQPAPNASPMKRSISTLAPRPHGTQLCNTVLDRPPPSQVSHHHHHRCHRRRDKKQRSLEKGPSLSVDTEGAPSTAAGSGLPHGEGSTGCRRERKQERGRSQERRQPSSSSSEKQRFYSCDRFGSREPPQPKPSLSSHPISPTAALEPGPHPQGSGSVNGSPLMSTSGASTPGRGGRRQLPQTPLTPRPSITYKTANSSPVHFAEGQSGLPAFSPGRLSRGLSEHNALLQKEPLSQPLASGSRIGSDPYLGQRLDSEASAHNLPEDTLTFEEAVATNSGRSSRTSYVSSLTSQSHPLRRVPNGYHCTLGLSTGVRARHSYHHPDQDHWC
Voltage-dependent L-type calcium channel subunit beta-1/alpha-1B/alpha-2/delta-1, sequence (P54283 whole entry partner): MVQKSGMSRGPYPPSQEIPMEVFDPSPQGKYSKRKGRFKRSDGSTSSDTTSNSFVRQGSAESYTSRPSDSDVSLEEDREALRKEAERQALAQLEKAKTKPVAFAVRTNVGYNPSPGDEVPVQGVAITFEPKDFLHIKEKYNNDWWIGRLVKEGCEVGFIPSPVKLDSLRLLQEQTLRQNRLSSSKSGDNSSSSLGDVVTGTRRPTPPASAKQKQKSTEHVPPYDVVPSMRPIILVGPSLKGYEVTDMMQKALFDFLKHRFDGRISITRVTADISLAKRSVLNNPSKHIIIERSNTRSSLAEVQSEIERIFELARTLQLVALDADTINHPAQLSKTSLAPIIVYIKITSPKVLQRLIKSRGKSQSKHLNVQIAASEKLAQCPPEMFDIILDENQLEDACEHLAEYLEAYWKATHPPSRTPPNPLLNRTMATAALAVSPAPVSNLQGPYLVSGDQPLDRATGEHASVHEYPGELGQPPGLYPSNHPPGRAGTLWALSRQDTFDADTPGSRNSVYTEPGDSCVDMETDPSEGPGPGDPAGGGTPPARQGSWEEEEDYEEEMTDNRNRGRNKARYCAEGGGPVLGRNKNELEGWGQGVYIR
Voltage-dependent L-type calcium channel subunit beta-1/alpha-1B/alpha-2/delta-1, sequence (P54290 25-944 partner limits assumed): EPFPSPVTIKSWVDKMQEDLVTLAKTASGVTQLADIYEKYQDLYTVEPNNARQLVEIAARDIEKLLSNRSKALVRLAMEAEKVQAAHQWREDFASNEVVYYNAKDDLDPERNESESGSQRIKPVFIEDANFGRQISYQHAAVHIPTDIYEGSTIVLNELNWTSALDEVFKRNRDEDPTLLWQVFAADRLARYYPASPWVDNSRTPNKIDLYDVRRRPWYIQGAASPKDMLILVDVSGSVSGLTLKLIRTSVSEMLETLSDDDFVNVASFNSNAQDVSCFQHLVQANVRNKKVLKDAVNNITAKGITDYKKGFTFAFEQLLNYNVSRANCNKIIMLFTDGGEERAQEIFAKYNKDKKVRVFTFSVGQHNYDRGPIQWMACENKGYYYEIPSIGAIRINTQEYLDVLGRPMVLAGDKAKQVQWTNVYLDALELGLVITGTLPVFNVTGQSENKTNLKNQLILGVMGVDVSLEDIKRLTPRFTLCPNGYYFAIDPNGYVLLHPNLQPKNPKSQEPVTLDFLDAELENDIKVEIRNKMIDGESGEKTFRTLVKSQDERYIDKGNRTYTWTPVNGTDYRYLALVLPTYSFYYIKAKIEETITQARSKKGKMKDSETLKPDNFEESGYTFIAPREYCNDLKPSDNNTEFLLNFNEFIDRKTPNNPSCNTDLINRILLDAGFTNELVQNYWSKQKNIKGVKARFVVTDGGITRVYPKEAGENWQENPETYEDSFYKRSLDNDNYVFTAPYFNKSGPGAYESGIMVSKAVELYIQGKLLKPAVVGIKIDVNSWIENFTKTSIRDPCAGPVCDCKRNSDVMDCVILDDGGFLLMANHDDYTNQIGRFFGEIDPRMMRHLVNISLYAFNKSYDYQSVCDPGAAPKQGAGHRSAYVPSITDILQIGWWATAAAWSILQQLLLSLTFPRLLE
Voltage-dependent L-type calcium channel subunit beta-1/alpha-1B/alpha-2/delta-1, sequence (P54290 945-1091 partner limits assumed): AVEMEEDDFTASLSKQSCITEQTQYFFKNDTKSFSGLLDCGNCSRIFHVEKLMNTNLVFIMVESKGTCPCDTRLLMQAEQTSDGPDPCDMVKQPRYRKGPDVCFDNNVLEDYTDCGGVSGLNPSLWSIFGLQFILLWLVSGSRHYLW
Procedure, shortened: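 HEK293 cells transiently transfected with rat channel subunits, recorded 24–72 h post-transfection. Whole-cell patch clamp with barium as charge carrier; currents elicited from a holding potential of −100 mV to the peak of the current–voltage relation. Each compound tested on 3–5 cells; IC50 estimated.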

[12] = AUC (0 to infinity) in rat at 10 mg/kg, po; settings: plasma
[13] = Volume of distribution at steady state in rat at 2 mg/kg, iv; assay type: ADME, organism-based; set-up: dose 2 mg/kg, route intravenous; settings: in vivo, read-out: Vdss; procedure, shortened: as §1
Rattus norvegicus [14] = test: Analgesic activity against phse 2A portion of rat formalin-induced inflammatory pain model assessed as flinches at 25 mg/kg, ip; assay type: functional, organism-based; set-up: dose 25 mg/kg
Procedure, shortened: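 Rat formalin inflammatory pain model with the phase IIA portion scored. Compounds were given intraperitoneally at 25 mg/kg, using 24–26 animals per group.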

Rattus norvegicus [15] = species: Rattus norvegicus; test: Selectivity ratio of IC50 for rat Voltage-dependent L-type calcium channel to IC50 for rat N-type calcium channel; procedure, shortened: as §2
[16] = Displacement of radioligand from Voltage-dependent L-type calcium channel at 10 uM
[17] = biological target: Cannabinoid receptor 1 (Homo sapiens) (UniProt P21554); test: Displacement of radioligand from cannabinoid CB1 receptor at 10 uM
Cannabinoid receptor 1 (Homo sapiens), sequence (P21554 whole entry): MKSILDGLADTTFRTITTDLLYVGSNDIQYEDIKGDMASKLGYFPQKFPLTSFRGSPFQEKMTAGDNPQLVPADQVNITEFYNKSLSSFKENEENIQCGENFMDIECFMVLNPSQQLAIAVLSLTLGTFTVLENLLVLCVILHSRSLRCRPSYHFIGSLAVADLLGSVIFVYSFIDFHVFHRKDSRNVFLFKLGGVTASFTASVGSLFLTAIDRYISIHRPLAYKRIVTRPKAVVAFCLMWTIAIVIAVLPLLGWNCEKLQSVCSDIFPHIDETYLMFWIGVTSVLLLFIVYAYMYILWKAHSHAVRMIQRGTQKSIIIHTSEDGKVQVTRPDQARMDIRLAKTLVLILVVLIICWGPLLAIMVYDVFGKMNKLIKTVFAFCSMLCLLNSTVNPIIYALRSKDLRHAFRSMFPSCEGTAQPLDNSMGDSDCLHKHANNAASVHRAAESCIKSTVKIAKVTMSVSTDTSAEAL

hERG (KCNH2) = hERG (KCNH2) (Homo sapiens, UniProt Q12809); test: Inhibition of human ERG current at 1 uM
Procedure, shortened: (§3)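 Whole-cell patch clamp of HEK cells stably expressing hERG, measuring peak tail currents. A single 1 µM application was used for the screen. The concentration–response used 0.1, 1, 3 and 10 µM against a 0.1% DMSO control, with n = 4 per concentration.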

[18] = biological target: Voltage-gated inwardly rectifying potassium channel KCNH2 (Homo sapiens, UniProt Q12809); test: Inhibition of human ERG current; procedure, shortened: as §3
[19] = biological target: Mu-type opioid receptor (Homo sapiens) (UniProt P35372); test: Displacement of radioligand from mu opioid receptor at 10 uM
Mu-type opioid receptor (Homo sapiens), sequence (P35372 whole entry): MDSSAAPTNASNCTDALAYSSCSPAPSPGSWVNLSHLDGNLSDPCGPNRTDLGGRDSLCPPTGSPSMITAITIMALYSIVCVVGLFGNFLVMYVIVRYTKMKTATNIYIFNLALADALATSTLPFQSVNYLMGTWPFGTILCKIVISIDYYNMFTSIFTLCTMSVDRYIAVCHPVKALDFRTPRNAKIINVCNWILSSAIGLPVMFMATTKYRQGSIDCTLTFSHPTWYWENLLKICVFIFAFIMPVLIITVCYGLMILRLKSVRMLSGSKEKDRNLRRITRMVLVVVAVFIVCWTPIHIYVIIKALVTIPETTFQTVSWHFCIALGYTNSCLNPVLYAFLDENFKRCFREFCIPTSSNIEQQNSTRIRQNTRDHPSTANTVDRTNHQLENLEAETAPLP

[20] = Displacement of radioligand from voltage-gated sodium channel at 10 uM

Row | SMILES | IC50 ([5]; HEK293) | IC50 [11] | Ratio IC50 (Rattus norvegicus [15]) | further results
1 | COc1cc(C(=O)N2CCN(CCCCCC(c3ccc(F)cc3)c3ccc(F)cc3)CC2)cc(OC)c1OC | 2840 nM | 110 nM |  | half-life [1]: 5 h; Cmax [2]: 173 ng/mL; AUC(0-t) at 8 h [3]: 725 ng·h/mL; AUC(0-t) at 8 h [4]: 753 ng·h/mL; bioavailability [6]: 21%; Cmax [7]: 462 ng/mL; CL/F (Rattus norvegicus [8]): 170 mL/min/kg; half-life [9]: 4.5 h; AUC(0-inf) [10]: 975 ng·h/mL; AUC(0-inf) [12]: 1020 ng·h/mL; Vd [13]: 11.7 L/kg; Activity (Rattus norvegicus [14]): Active
2 | O=C(CCCCC(c1ccccc1)c1ccccc1)N1CCN(C(c2ccccc2)c2ccccc2)CC1 |  | 50000 nM |  | 
3 | COc1ccc(CN2CCN(C(c3ccc(F)cc3)c3ccc(F)cc3)CC2)c(OC)c1OC [LOMERIZINE] | 150 nM |  | 1.7 | 
4 | c1ccc(C(CCCCCN2CCN(C(c3ccccc3)c3ccccc3)CC2)c2ccccc2)cc1 |  | 50000 nM |  | 
5 | O=C(CCCCC(c1ccccc1)c1ccccc1)N1CCN(C/C=C/c2ccccc2)CC1 (stereo in doubt; 5c) [listing 1 of 2 here] |  | 120 nM |  | IC50 ([5]; hek293): 330 nM
6 | O=C(CC(c1ccccc1)c1ccccc1)N1CCN(C(c2ccccc2)c2ccccc2)CC1 [Z160] | 12200 nM | 110 nM | 111 | half-life [1]: 3.3 h; Cmax [2]: 235 ng/mL; Activity [16]: Active; Activity [17]: Active; AUC(0-t) at 8 h [3]: 715 ng·h/mL; AUC(0-t) at 8 h [4]: 999 ng·h/mL; inhibition at 1 µM (hERG (KCNH2)): 24.8%; bioavailability [6]: 30%; Cmax [7]: 771 ng/mL; IC50 [18]: 7400 nM; CL/F (Rattus norvegicus [8]): 164 mL/min/kg; half-life [9]: 2.1 h; AUC(0-inf) [10]: 761 ng·h/mL; Activity [19]: Active; AUC(0-inf) [12]: 1140 ng·h/mL; Vd [13]: 5.79 L/kg; Activity (Rattus norvegicus [14]): Active; Activity [20]: Active
7 | O=C(/C=C/c1cccc2c1OCO2)N1CCN(C(=O)CCCCC(c2ccccc2)c2ccccc2)CC1 | 740 nM | 130 nM | 5.7 | 
8 | c1ccc(C(CCCN2CCN(C(c3ccccc3)c3ccccc3)CC2)c2ccccc2)cc1 |  | 6000 nM |  | 
9 | O=C(CCCCC(c1ccccc1)c1ccccc1)N1CCN(C/C=C/c2ccccc2)CC1 (stereo in doubt; 5c) [listing 2 of 2 here] |  |  | 2.8 | 
10 | Nc1ccc(/C=C/C(=O)N2CCN(C(=O)CCCCC(c3ccccc3)c3ccccc3)CC2)cc1 | 830 nM | 150 nM | 5.5 | 
11 | c1ccc(C(CN2CCN(C(c3ccccc3)c3ccccc3)CC2)c2ccccc2)cc1 |  | > 50000 nM |  | 
12 | COc1ccc(/C=C/C(=O)N2CCN(C(=O)CCCCC(c3ccccc3)c3ccccc3)CC2)cc1 | 250 nM | 90 nM | 2.8 | 
13 | Fc1ccc(C(c2ccc(F)cc2)N2CCN(C/C=C/c3ccccc3)CC2)cc1 [FLUNARIZINE] | 310 nM | 80 nM | 3.9 | 
14 | O=C(CCCCC(c1ccccc1)c1ccccc1)N1CCN(C/C=C/c2ccccc2)CC1 (stereo in doubt; 5a) [listing 1 of 2 here] |  |  | 8 | 
15 | O=C(C(c1ccccc1)c1ccccc1)N1CCN(C(c2ccccc2)c2ccccc2)CC1 |  | > 50000 nM |  | 
16 | O=C(CCCCC(c1ccccc1)c1ccccc1)N1CCN(C/C=C/c2ccccc2)CC1 (stereo in doubt; 5a) [listing 2 of 2 here] | 390 nM | 50 nM |  | 
17 | c1ccc(C(CCN2CCN(C(c3ccccc3)c3ccccc3)CC2)c2ccccc2)cc1 |  | 5000 nM |  | 
18 | COc1cc(CN2CCN(C(=O)CCCCC(c3ccc(F)cc3)c3ccc(F)cc3)CC2)cc(OC)c1OC |  | 190 nM |  | 
19 | O=C(CCCCC(c1ccccc1)c1ccccc1)N1CCN(C/C=C/c2cccc3c2OCO3)CC1 |  | 190 nM |  | 
20 | O=C(CCCCC(c1ccc(F)cc1)c1ccc(F)cc1)N1CCN(C/C=C/c2ccccc2)CC1 | 120 nM | 90 nM | 1.3 | 
21 | O=C(CCC(c1ccccc1)c1ccccc1)N1CCN(C(c2ccccc2)c2ccccc2)CC1 |  | 23000 nM |  | 
22 | O=C(CCCC(c1ccccc1)c1ccccc1)N1CCN(C(c2ccccc2)c2ccccc2)CC1 |  | > 50000 nM |  | 
23 | COc1cc(C(=O)N2CCN(C(=O)CCCCC(c3ccc(F)cc3)c3ccc(F)cc3)CC2)cc(OC)c1OC |  | 540 nM |  | 
24 | c1ccc(C(CCCCN2CCN(C(c3ccccc3)c3ccccc3)CC2)c2ccccc2)cc1 |  | 20000 nM |  | 
25 | O=C(NC(c1ccccc1)c1ccccc1)N1CCN(C(c2ccccc2)c2ccccc2)CC1 | 1840 nM |  | 12 | 
26 | COc1ccc(/C=C/CN2CCN(C(=O)CCCCC(c3ccccc3)c3ccccc3)CC2)cc1 |  | 190 nM |  | 
